The text below walks through data of the RNAGym collection of RNA variant scans (doi:10.1126/science.aae0568).

Sequences and labels used below:
B1: tRNA (parent)
chain: GUUCCGUUGGCGUAAUGGUAACGCGUCUCCCUCCUAAGGAGAAGACUGCGGGUUCGAGUCCCGUACGGAACG

Fewer inactive variants are shown than the library holds. A value given as a limit tells only on which side of the number the result lay.

The variants in the data set derive from B1. Put plainly: yeast fitness relative to wild type (ratio to wild type); higher = fitter; tRNA-Arg(CCU), competitive growth, 37 C, YPD. In short, it runs like this:
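Genotype frequency changes were the basis for Darwinian fitness relative to wild type. The frequencies came from 100-nucleotide paired-end sequencing of gene amplicons from the start population and each end population of pooled yeast strains with tRNA-Arg(CCU) gene variants at the native locus. Competition ran in YPD at 37°C for 24 hours in six replicates, genotypes needed ≥ 100 starting reads, and estimates < 0.5 were set to 0.5.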
With U19G G58A C66U, the yeast fitness came out at 0.857.
As for U19C C27U C33G C34G G44A G50A G52A, the yeast fitness is at most 0.5.
The value for U19C A36C G58C was at most 0.5.
For U19G A43U C61G the value was 0.559; for U19C G25C G58A, 0.625; for U19C C22G G25C C33U G39C C62G, at most 0.5.
On to U19C C31U, for which the yeast fitness came to 0.986.
For the variant U19C C31G, the yeast fitness worked out at 0.841.
Regarding U19G A20U C30U G48A, the yeast fitness worked out at 0.577.
The value for U19G U64A A65G G67U was 0.606; that for U19C C22G C24A G39C A45U was 0.572; that for U19C C22G C24A G39C A45C was 0.916.
The value for U19C C24U U53A C62A C66U was at most 0.5; that for U19C A37G G44C G58A A65G was 0.63; that for U19C A43U C49U was 0.698.
Take U19G G44A G48A G50C: the yeast fitness is at most 0.5.
The value for U19G A20U G56A was 0.789.
The value for U19G G39C was 0.75; that for U19G G39A was 1.07.
For U19C C33A the value was 0.636.
Consider U19C G25C U54C C61G, for which the yeast fitness was at most 0.5.
Regarding U19G A20C U26C U28C, the yeast fitness is at most 0.5.
For U19G C29U C49U the value was at most 0.5; for U19C A21C G51A G58A, at most 0.5; for U19G C49G, 0.69.
Regarding U19C G50A C55A C62U, the yeast fitness was at most 0.5.
For U19G A45C A70U the value was 0.557.
Take U19C C24G G50C: the yeast fitness is 0.768.
U19C C49A C62A: the yeast fitness is at most 0.5.
The value for U19G C29U G39C A42U G67A was 0.537.
The value for U19C G23A C24A C29U C30U G63A was at most 0.5.
On to A20C A21C C62G, for which the yeast fitness is at most 0.5.
With U19G A37G C66U A69U, the yeast fitness is 0.691.
The value for U19C C27A C30G U54A G56A was 0.671.
In the case of U19C C27A C31G U32C G39C, the yeast fitness was at most 0.5.
For U19G C49U C62A A69G the value was at most 0.5; for U19G A21C C55G U59A, at most 0.5.
U19C C24G C34A: the yeast fitness is at most 0.5.
For U19C C31A A69U the value was 0.534; for U19G G51C, 0.537.
With U19C C30G G51C, the yeast fitness was at most 0.5.
The value for U19G C22U C31U A40U A65C G68A was at most 0.5.
Turning to U19G G58C, the yeast fitness is 1.03.
For U19C A65C the value was 0.888; for U19G A21U C29G A37U, at most 0.5.
Regarding U19C U32C A40C G41A, the yeast fitness was 0.674.
For the variant A20C A21U C27G U35G, the yeast fitness was determined as 0.521.
For U19C C34U A43U A70C the value was 0.572.
For A20C A21G G58C the value was 0.698; for U19G C33U A40C A45C, at most 0.5.
As for U19C C27G C31G G39C A57C, the yeast fitness is at most 0.5.
For the variant U19G U35C A40U, the yeast fitness is at most 0.5.
The value for U19C C24U A40C was 0.663; that for U19G A43C U53C C55G C66U was at most 0.5; that for U19C C24G A37U C46U U47A was at most 0.5.
Take A20C A21C G39A U53A: the yeast fitness is at most 0.5.
On to U19G A20U U53G, for which the yeast fitness was at most 0.5.
The value for A20C A21U C27G U35G C46A A70C was at most 0.5.
For U19C A65U G68A the value was 0.534; for U19C C22G C24A, 0.72.
As to U19C G51C C66U, the yeast fitness is at most 0.5.
For U19C C22A U32A A37U A45U the value was at most 0.5.
Consider U19C C22A U32A A37U A45C, for which the yeast fitness worked out at 0.505.
For A20C A21G C66U the value was 0.737; for U19C A45C G68C, at most 0.5.
The value for U19C C55G A65C was at most 0.5; that for U19C U64A was 0.898.
U19C U64G: the yeast fitness came out at 0.789.
The value for U19C U64C was 0.893.
Turning to U19C G48C A57G, the yeast fitness is 0.565.
For U19C C22U C55U C61G the value was at most 0.5; for U19C G39A G58A, 0.613.
In the case of U19C C34G G68A, the yeast fitness is at most 0.5.
The value for U19G C22U C31U A40U was 0.586; that for U19C C46G A69U was 0.803.
Take U19G A43C U53C C55G A70U: the yeast fitness is at most 0.5.
As for U19G C22G A36C A57G C60A C66G, the yeast fitness is at most 0.5.
The value for U19G G23A U35G was at most 0.5; that for A20C A21C was 0.608.
On to U19G C49U C60A, for which the yeast fitness is at most 0.5.
The value for U19G G25A G67A was 0.934; that for U19C C24G A37U U47A was 0.524; that for U19C A40U was 0.98.
The value for U19C A40G was 0.898; that for U19C A40C was 1.1.
For U19C C31G C66G the value was at most 0.5.
For the variant U19C U32C C60A C61A, the yeast fitness came to 0.731.
The value for U19C C24G A37U G56A A65C was at most 0.5; that for U19C G25A G48C C62A was at most 0.5; that for A20C A21C C30G G39C A42G was 0.631.
As to U19C A43G A69U, the yeast fitness amounted to 1.05.
Take U19G C30U C62G: the yeast fitness was determined as 0.603.
For U19G G25A G39A the value was 0.597.
For U19C A40C G50A the value was 0.664.
U19C C29U C34A: the yeast fitness is at most 0.5.
The value for U19C G23A A37C A65G was at most 0.5; that for U19G C49U A69C was at most 0.5; that for U19G A43U A70C was 0.716.
The value for U19C G56C A57G G68U was at most 0.5; that for U19C C29U C61U G68C was at most 0.5; that for U19C G48A C62A U64C was 0.636.
For the variant U19C G38C G58C U64A, the yeast fitness was at most 0.5.
For the variant U19C G50A A65C, the yeast fitness is 0.566.
As to U19C U28C G67C, the yeast fitness was found to be 0.638.
For U19G G25A the value was 0.958; for U19C C24G C33A, at most 0.5; for U19C A42G, 0.774.
The value for U19C A42C was 1.06; that for U19C C29A A43C was at most 0.5.
In the case of U19C C24U C66U, the yeast fitness was found to be 0.712.
On to U19G A37G A57G A70U, for which the yeast fitness is at most 0.5.
As to U19G C49U G50U, the yeast fitness is at most 0.5.
In the case of U19C G50A C61U, the yeast fitness was at most 0.5.
The value for U19G C22G C34U was 0.559; that for U19G C46U was 0.962.
The value for U19G C46A was 0.932; that for U19C G25C was 1.04.
The value for U19C C27U C46A C62G A69U was at most 0.5.
For the variant U19C C27U, the yeast fitness came to 1.08.
The value for U19C C27G was 0.579; that for U19C C30A was 1.03; that for U19C C62U was 0.925.
The value for U19C G56C was 0.67; that for U19C G25A A45G C62U was 0.702.
The value for U19C A36G A43G C60U C62U A70C was at most 0.5; that for U19C A45C was 0.861; that for U19C A45G was 1.
Consider U19C C27G C29A C33A A43C, for which the yeast fitness is at most 0.5.
As for U19C A45C C55U, the yeast fitness was 0.518.
For U19C G39A the value was 0.952; for U19G U47G G58C, at most 0.5.
The value for U19C C29U A57C G68C was at most 0.5.
For U19C A40C A65U the value was 0.605; for U19C A21G U26G G39C C46A A70C, at most 0.5.
For U19C A21G, the yeast fitness stood at 0.906.
The value for U19C C29A U32G G58A A69G was at most 0.5; that for U19C U35C was 0.81; that for U19C C31G C49U was 0.736.
For U19C G23A C24G A40U A65U the value was at most 0.5.
The value for U19C C27U C29G C34A A42C A69C was at most 0.5; that for U19G was 0.975.
On to U19G A20U C27G C66U, for which the yeast fitness was at most 0.5.
The value for U19C C29G A57G U59A G68U A70G was 0.55; that for U19C U35A G38A A42G A69G A70G was at most 0.5; that for U19C C24G A37U U47A A57G was at most 0.5.
The value for U19C C27U C29G C34A A42C A65G was 0.541.
Take U19C C24G U35C A37U U47A: the yeast fitness was at most 0.5.
U19C C49A: the yeast fitness came to 0.606.
The value for U19C C49U was 0.999.
For U19C G67U A69G the value was 0.751; for U19G C30A C49U, 0.602; for U19G A21U C46U, 0.809.
On to U19C C31U C33G G41A C55U C61A, for which the yeast fitness was at most 0.5.
For U19G C29A U54A the value was at most 0.5; for U19C C22U G44C, 0.551; for U19G C22U C31U A40U A69U, 0.569.
The value for A20C A21U G41A was at most 0.5.
For U19G C31A U35A C55G G58C the value was 0.519.
Turning to U19C A69U, the yeast fitness stood at 0.925.
The value for U19G U53A was 0.506; that for U19C A65G G68U was 0.583; that for U19C A36C G39A C62G was at most 0.5.
Take U19C C31G C62U: the yeast fitness was 0.702.
Consider U19G A43U A65G G68A, for which the yeast fitness stood at 0.512.
For U19C G48A the value was 1.04; for U19C C24U G51A, 0.66; for U19C C24G G39C, at most 0.5.
